Data set [1] deals with SiHa. The data set is described as follows: Cytotoxicity against human SiHa cells under hypoxic conditions after 4 hrs. The data set is classed as functional, cell-based.
Data set [2] relates to HT-29. As to the kind of experiment: Antitumor activity against human HT29 cells implanted in CD1 mouse at 562 umol/kg, ip administered 5 mins after irradiation by excision assay relative to radiation alone. Type of data set: functional. An outline of the steps: (§1)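 Hypoxic-cell excision assay in HT29 xenografts in CD-1 homozygous nude mice. Mice received 20 Gy γ radiation to sterilize oxic tumor cells, then a single i.p. drug dose (HCl salt in saline, 5% DMSO/saline or pH 4.0 lactate buffer) 5 min later. Tumors excised at 18 h and plated for clonogens/g. Log cell kill = log(clonogens/g, radiation only) − log(clonogens/g, radiation plus drug).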

Data set [3] concerns HT-29. The data set is described as follows: Ratio of IC50 for HT29 cells under oxic conditions to hypoxic conditions after 4 hrs. Type of data set: functional, Homo sapiens.
Data set [4] concerns HT-29. As to the kind of experiment: Antitumor activity against human HT29 cells implanted in CD1 mouse assessed as clonogenic survival at 562 umol/kg, ip after 18 hrs relative to control. The data set is classed as functional. An outline of the steps:
(§2)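 HT29 xenografts in CD-1 homozygous nude mice; single i.p. dose of drug alone, formulated as the HCl salt in 0.9% saline, 5% DMSO/saline or lactate buffer (pH 4.0). Tumors excised 18 h later, dissociated to single-cell suspensions and plated. Clonogens/g of tumor counted; surviving fraction = treated/control clonogens/g.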

For data set [5], the system named is SiHa. The data set is described as follows: Ratio of IC50 for SiHa cells under oxic conditions to hypoxic conditions after 4 hrs. Type of data set: functional, Homo sapiens.
The test system of a further data set is Mus musculus. The data set is described as follows: Toxicity in ip dosed CD1 mouse. The data set is classed as organism-based. The settings on record: in vivo. A digest of the protocol:
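MTD in CD-1 homozygous nude mice after single i.p. doses (HCl salts in saline, 5% DMSO/saline or lactate buffer pH 4.0), escalated in 1.33-fold increments. MTD taken as the highest dose causing no death, no body weight loss >15% and no other severe morbidity in any of 6 mice.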

The subject of data set [6] is HT-29. The data set is described as follows: Diffusion coefficient, D in HT29 multicellular layers. The data set is classed as ADME, cell-based. The settings on record: human. A digest of the protocol: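 HT29 multicellular layers were grown 3 days on collagen-coated Teflon membranes, equilibrated 60 min under 95% O2/5% CO2 at 37 °C, then placed in a diffusion chamber. Donor and receiver were sampled up to 5 h and assayed by HPLC. D came from fitting both profiles to a Fickian model with membrane and MCL in series, corrected by support-only Ds.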

Data set [7] can be described thus: Half life in CD1 mouse at 562 umol/kg, ip. The data set is classed as ADME, organism-based. The settings on record: in vivo. An outline of the steps: (§3)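 Single i.p. dose to CD-1 homozygous nude mice, drug as HCl salt in 0.9% saline, 5% DMSO/saline or lactate buffer (pH 4.0). Plasma total drug measured by HPLC at 75 or 100% of MTD (MTD from 1.33-fold dose steps, 6 mice). Noncompartmental analysis gave AUC, Cmax and t1/2.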

Data set [8] has as its system HT-29. As to the kind of experiment: Effect on human HT29 cells under hypoxic conditions assessed as drug level causing 10% clonogenic survival. The data set is classed as functional. An outline of the steps: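 HT29 suspensions (1 or 2 × 10^6 cells/mL) in serum-free medium were stirred under 5% CO2/95% N2 for 90 min. Drug was added from deoxygenated DMSO stock at a level giving about 10% survival at 1 h, and samples were taken up to 3 h. Clonogenic survival (14 days, methylene blue) was fitted with the HPLC concentration–time data, and the 10% survival exposure was interpolated.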

Data set [9] in a line: Cmax in CD1 mouse at 562 umol/kg, ip. Also noted: dose 562 umol/kg, route intraperitoneal. The settings on record: in vivo. Type of data set: ADME, organism-based. An outline of the steps: as §3
In data set [10] the test system is HT-29. The data set is described as follows: Cytotoxicity against human HT29 cells under hypoxic conditions after 4 hrs. As to conditions: HT-29, 4 h. The data set is classed as functional, cell-based.
Data set [11] in a line: Protein binding in mouse plasma by equilibrium dialysis. The data set is classed as ADME, cell-free. As to conditions: read-out: PPB (converted).
The nature of data set [12]: Solubility in culture medium in presence of 5% fetal calf serum. The data set is classed as physicochemical. As to conditions: culture medium with 5% fetal calf serum.
Data set [13] is described as follows: Half life in CD1 mouse at 750 umol/kg, ip. Type of data set: ADME, organism-based. As to conditions: in vivo. A digest of the protocol:
as §3

Data set [14] in a line: Cmax in CD1 mouse at 750 umol/kg, ip. The data set is classed as ADME, organism-based. On the set-up: dose 750 umol/kg, route intraperitoneal. As to conditions: in vivo. A digest of the protocol:
as §3

Data set [15] deals with HT-29. As to the kind of experiment: Antitumor activity against human HT29 cells implanted in CD1 mouse assessed as clonogenic survival at 750 umol/kg, ip after 18 hrs relative to control. Type of data set: functional. A digest of the protocol:
as §2

Data set [16] in a line: AUC in CD1 mouse at 750 umol/kg, ip. Type of data set: ADME, organism-based. As to conditions: plasma. A digest of the protocol:
as §3

Data set [17] has as its system HT-29. The data set is described as follows: Antitumor activity against human HT29 cells implanted in CD1 mouse at 750 umol/kg, ip administered 5 mins after irradiation by excision assay relative to radiation alone. Type of data set: functional. An outline of the steps:
as §1

A short description of data set [18]: Cmax in CD1 mouse at 316 umol/kg, ip. The data set is classed as ADME, organism-based. Also noted: dose 316 umol/kg, route intraperitoneal. The settings on record: in vivo. An outline of the steps:
as §3

Data set [19] relates to HT-29. As to the kind of experiment: Antitumor activity against human HT29 cells implanted in CD1 mouse assessed as clonogenic survival at 316 umol/kg, ip after 18 hrs relative to control. Type of data set: functional. An outline of the steps: as §2
The nature of data set [20]: Half life in CD1 mouse at 316 umol/kg, ip. Type of data set: ADME, organism-based. The settings on record: in vivo. A digest of the protocol: as §3
Data set [21] deals with HT-29. The data set is described as follows: Antitumor activity against human HT29 cells implanted in CD1 mouse at 316 umol/kg, ip administered 5 mins after irradiation by excision assay relative to radiation alone. Type of data set: functional. A digest of the protocol: as §1
Data set [22] relates to HT-29. As to the kind of experiment: Antitumor activity against human HT29 cells implanted in CD1 mouse at 133 umol/kg, ip administered 5 mins after irradiation by excision assay relative to radiation alone. The data set is classed as functional. An outline of the steps:
as §1

For data set [23], the system named is HT-29. The data set is described as follows: Antitumor activity against human HT29 cells implanted in CD1 mouse assessed as clonogenic survival at 133 umol/kg, ip after 18 hrs relative to control. The data set is classed as functional. A digest of the protocol:
as §2

The nature of data set [24]: Cmax in CD1 mouse at 133 umol/kg, ip. The data set is classed as ADME, organism-based. Also noted: dose 133 umol/kg, route intraperitoneal. The settings on record: in vivo. A digest of the protocol:
as §3

A short description of data set [25]: AUC in CD1 mouse at 133 umol/kg, ip. As to conditions: plasma. Type of data set: ADME, organism-based. A digest of the protocol: as §3

The source of these data is ChEMBL document CHEMBL1138329, “Pharmacokinetic/pharmacodynamic model-guided identification of hypoxia-selective 1,2,4-benzotriazine 1,4-dioxides with antitumor activity: the role of extravascular transport” (J Med Chem, 2007).

By IC50 is commonly meant the concentration at which inhibition is half-maximal. For orientation: half-life means the time in which the quantity being followed falls by half. Read a low half-life as rapid decline. As a reminder, the Cmax is the peak of the concentration-time curve. The term solubility denotes how much of the substance goes into solution per volume. The AUC is concentration integrated over time. Read a high AUC as more exposure.

Some results are limits rather than exact numbers.

For the compound `Cc1ccc2c(c1)[n+]([O-])c(NCCN(C)C)n[n+]2[O-]`, the IC50 in the data set on SiHa [1] is 1100 nM; in the data set on HT-29 [10], 1900 nM. Further, the results for the LCK in the data set on HT-29 [2] and in the data set on HT-29 [4] were 1 and 0.07, respectively. Moreover, the “Ratio IC50” value in the data set on HT-29 [3] was determined as 159; in the data set on SiHa [5], 200. The same compound came in with an MTD in the data set on Mus musculus of 562 µmol/kg. In the data set with HT-29 [6], this compound displayed a D of 3.99e-07 cm²/s. In data set [7], this compound yielded a half-life of 22.5 min. Besides, the Activity in the data set with HT-29 [8] was 6.3 µM·h. This compound came in with a Cmax in data set [9] of 104 µM. Also, the fraction unbound in [11] was 0.04. For the same compound, the solubility in [12] was greater than 51 mM.

In the case of `CCc1ccc2c(c1)[n+]([O-])c(NCCCN1CCOCC1)n[n+]2[O-]`, the figures for the IC50 with SiHa [1] and with HT-29 [10] were 5600 nM and 10400 nM, respectively. In addition, the “Ratio IC50” value with HT-29 [3] is recorded as greater than 36; in the data set with SiHa [5], 66. Moreover, the MTD in the data set with Mus musculus turned out to be 1000 µmol/kg. The same compound displayed a half-life in [13] of 24.9 min. Moreover, the highest level in [14] (Cmax) was 139 µM. In addition, the Activity in the data set on HT-29 [8] amounted to 56.5 µM·h. In addition, the figures for the LCK in the data set with HT-29 [15] and in the data set with HT-29 [17] were 0.13 and 0.82, respectively. This compound showed an area under the curve (AUC) in data set [16] of 94.8 µM·h. Also, the solubility in data set [12] was 55 mM.

`CCCN(CCC)CCNc1n[n+]([O-])c2ccccc2[n+]1[O-]`: the peak level in [18] (Cmax) was 17 µM. The IC50 was 2000 nM in the data set on SiHa [1] and 1700 nM with HT-29 [10]. For the same compound, the “Ratio IC50” value in the data set with HT-29 [3] is reported as 82; with SiHa [5], 68. The compound further had an MTD with Mus musculus of 316 µmol/kg. The D in the data set on HT-29 [6] was 1.71e-06 cm²/s. Also, the LCK came to 0.01 with HT-29 [19] and 0.25 in the data set with HT-29 [21]. In [20], this compound displayed a half-life of 11.8 min. The Activity in the data set on HT-29 [8] came out at 3.9 µM·h. For the same compound, in data set [11], the fraction unbound is 0.023. Also, the solubility in data set [12] is greater than 25 mM.

As for `Nc1n[n+]([O-])c2ccccc2[n+]1[O-]` [TIRAPAZAMINE], the LCK in the data set with HT-29 [22] amounted to 0.59; in the data set with HT-29 [23], 0.15. Besides, the IC50 came out at 2500 nM in the data set on SiHa [1] and 5100 nM in the data set with HT-29 [10]. The MTD with Mus musculus was determined as 178 µmol/kg. Besides, the D in the data set on HT-29 [6] is 4.04e-07 cm²/s. The Activity in the data set on HT-29 [8] was 24.3 µM·h. For the same compound, the peak level in [24] (Cmax) was 61.7 µM. For the same compound, in [25], the AUC was 49.2 µM·h. The solubility in [12] came to 8.9 mM.
